Reference: ChEMBL document CHEMBL1145295, “Synthesis and biological evaluation of 5-arylamino-6-chloro-1H-indazole-4,7-diones as inhibitors of protein kinase B/Akt” (Bioorg Med Chem Lett, 2006)
The source made the active and inactive calls. The rule behind the calls is not given here.

Tests used:
[1] = biological target: RAC-alpha serine/threonine-protein kinase (Homo sapiens, UniProt P31749); assay: Inhibition of Akt1 activity assessed as decrease in GSK3 phosphorylation; format: functional
Procedure, shortened: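 Akt1 enzyme (10 U/µL) preincubated 10 min at 37 °C with compound in DMSO in HEPES 20 mM, NaCl 14.3 mM, EDTA 1 mM, DTT 2 mM. Then 3 µL of 2 mM ATP and GSK3 fusion protein added, 30 min at 37 °C. Stopped at 70 °C for 5 min. Phospho-GSK3 detected by SDS-PAGE/Western or dot blot with anti-phospho (Ser21/9) antibody, ECL and densitometry.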

[2] = Cytotoxicity against human KATO3 cells by MTT assay; format: functional, cell-based
Procedure, shortened: (§1)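 MTT colorimetric cytotoxicity assay following NCI protocols. Cells grown in DMEM with 10% heat-inactivated FBS at 37 °C, 5% CO₂.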

HepG2 = assay: Cytotoxicity against human HepG2 cells by MTT assay; format: functional, cell-based; procedure, shortened: as §1
PC-3 [3] = assay: Cytotoxicity against human PC3 cells by MTT assay; format: functional, cell-based; procedure, shortened: as §1
[4] = biological target: T1, Serine/threonine-protein kinase AKT (Homo sapiens) (UniProt P31751+Q9Y243+P31749); assay: Inhibition of GSK3-alpha phosphorylation in PC3 cells at 10 uM upto 5 hrs; format: functional, cell-based; details: PC-3, TDE = time-dependent effect
Procedure, shortened: (§2)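 PC-3 cells (2×10⁶) cultured one day in DMEM/10% FBS, then exposed to 10 µM compound for up to 5 h. Lysates (70 µg) resolved on 12% gel. Western blot with anti-phospho-GSK3α/β (Ser21/9), anti-phospho-Akt (Ser473), anti-Akt and anti-GSK3β antibodies, ECL and densitometry. Values are relative to DMSO treatment.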

[5] = biological target: T1, Serine/threonine-protein kinase AKT (Homo sapiens); assay: Inhibition of GSK3-beta phosphorylation in PC3 cells at 10 uM upto 5 hrs; format: functional, cell-based; details: PC-3, TDE = time-dependent effect; procedure, shortened: as §2
PC-3 [6] = assay: Inhibition of Akt1 phosphorylation in PC3 cells at 10 uM upto 5 hrs; format: functional, cell-based; details: Homo sapiens; procedure, shortened: as §2
PC-3 [7] = assay: Antitumor activity against human PC3 cell xenografted in nude mouse at 5 mg/kg/day after 16 days; format: functional
Procedure, shortened: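 Male nude mice, 4 weeks old, inoculated sc in the flank with PC-3 cells (10⁶ cells/site). At 200 mm³ tumors, randomized into groups (n = 6). Dosed iv daily for 16 days in cremophor vehicle (ethanol 7%, cremophor 7%, water). Tumors measured twice weekly by caliper, volume = length·width²/2. Inhibition is relative to vehicle at day 16.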

T1 sequence (P31749 whole entry, looked up): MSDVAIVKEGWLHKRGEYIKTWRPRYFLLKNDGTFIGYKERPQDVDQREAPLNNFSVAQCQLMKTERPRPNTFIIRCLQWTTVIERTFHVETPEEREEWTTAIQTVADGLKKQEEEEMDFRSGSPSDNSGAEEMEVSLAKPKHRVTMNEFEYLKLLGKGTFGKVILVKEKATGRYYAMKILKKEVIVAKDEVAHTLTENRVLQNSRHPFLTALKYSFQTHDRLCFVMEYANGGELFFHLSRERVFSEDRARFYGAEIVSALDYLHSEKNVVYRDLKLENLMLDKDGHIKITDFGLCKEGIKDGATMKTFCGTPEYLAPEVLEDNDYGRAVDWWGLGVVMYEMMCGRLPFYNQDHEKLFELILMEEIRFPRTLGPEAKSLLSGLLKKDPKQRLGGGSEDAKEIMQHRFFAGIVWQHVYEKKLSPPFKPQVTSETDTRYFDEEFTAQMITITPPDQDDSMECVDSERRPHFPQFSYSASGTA
T1 sequence (P31751 whole entry, looked up): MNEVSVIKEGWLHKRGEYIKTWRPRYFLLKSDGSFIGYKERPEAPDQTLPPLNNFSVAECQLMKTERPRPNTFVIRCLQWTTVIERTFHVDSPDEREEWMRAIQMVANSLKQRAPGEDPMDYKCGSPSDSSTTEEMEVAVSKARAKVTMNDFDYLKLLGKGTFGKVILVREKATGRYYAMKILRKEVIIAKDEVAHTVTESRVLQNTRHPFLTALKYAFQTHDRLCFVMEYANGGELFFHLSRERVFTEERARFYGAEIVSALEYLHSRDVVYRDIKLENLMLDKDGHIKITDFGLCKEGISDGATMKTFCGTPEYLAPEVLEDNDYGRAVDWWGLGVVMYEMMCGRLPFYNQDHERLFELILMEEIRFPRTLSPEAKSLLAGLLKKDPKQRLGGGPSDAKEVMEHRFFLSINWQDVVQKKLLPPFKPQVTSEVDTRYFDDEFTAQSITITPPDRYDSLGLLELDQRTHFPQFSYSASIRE
T1 sequence (Q9Y243 whole entry, looked up): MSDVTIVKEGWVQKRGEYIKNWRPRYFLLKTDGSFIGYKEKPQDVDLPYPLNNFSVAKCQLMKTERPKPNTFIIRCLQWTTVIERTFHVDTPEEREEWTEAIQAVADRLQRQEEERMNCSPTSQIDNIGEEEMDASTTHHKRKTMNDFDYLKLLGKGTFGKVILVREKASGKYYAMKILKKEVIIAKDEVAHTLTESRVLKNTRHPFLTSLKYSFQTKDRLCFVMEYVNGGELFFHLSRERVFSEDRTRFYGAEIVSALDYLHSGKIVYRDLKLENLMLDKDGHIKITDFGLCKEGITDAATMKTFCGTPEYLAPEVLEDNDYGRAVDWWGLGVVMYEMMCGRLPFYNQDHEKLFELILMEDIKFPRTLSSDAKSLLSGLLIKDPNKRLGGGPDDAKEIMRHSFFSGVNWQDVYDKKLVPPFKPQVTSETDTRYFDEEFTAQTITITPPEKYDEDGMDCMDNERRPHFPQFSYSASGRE
Sequence of RAC-alpha serine/threonine-protein kinase (P31749 whole entry, the tested form may be a part): as the sequence (P31749 whole entry, looked up) above

SMILES | IC50 [1] | IC50 [2] | IC50 (HepG2) | IC50 (PC-3 [3]) | inhibition [4] | inhibition [5] | Activity (PC-3 [6]) | Activity (PC-3 [7])
Nc1ccc(N)c2[nH]ncc12 | > 50 µM | > 100 µM | > 100 µM |  |  |  |  | 
O=C1C(Nc2ccc(C(F)(F)F)cc2)=C(Cl)C(=O)c2[nH]ncc21 | 12.4 µM | 13.8 µM | 9.2 µM | 13.7 µM | tde | tde | Active | 27.1%
Cc1cc(C)cc(SC2=C(Cl)C(=O)c3[nH]ncc3C2=O)c1 | > 50 µM | > 100 µM | > 100 µM |  |  |  |  | 
CCOc1ccc(NC2=C(Cl)C(=O)c3[nH]ncc3C2=O)cc1 | 4.9 µM | 9.7 µM | 11.2 µM |  |  |  |  | 
O=C1C(Nc2ccc(F)cc2F)=C(Cl)C(=O)c2[nH]ncc21 | 16 µM | 9.9 µM | 2 µM |  |  |  |  | 
O=C1C(Nc2ccccc2F)=C(Cl)C(=O)c2[nH]ncc21 | 15.8 µM | 20.2 µM | 15.8 µM |  |  |  |  | 
O=C1C(Nc2ccc(F)cc2)=C(Cl)C(=O)c2[nH]ncc21 | > 50 µM | 61.4 µM | 37.2 µM |  |  |  |  | 
O=C1C(Nc2cccc(Br)c2)=C(Cl)C(=O)c2[nH]ncc21 | 13.9 µM | 8.9 µM | 6.1 µM |  |  |  |  | 
O=C1C(Nc2cc(F)cc(F)c2)=C(Cl)C(=O)c2[nH]ncc21 | > 50 µM | 75.8 µM | 37.6 µM |  |  |  |  | 
O=C1C(Sc2ccc(Cl)c(Cl)c2)=C(Cl)C(=O)c2[nH]ncc21 | 12.3 µM | > 100 µM | 88.7 µM |  |  |  |  | 
O=C1C(Nc2cccc(F)c2)=C(Cl)C(=O)c2[nH]ncc21 | 11.8 µM | 3.9 µM | 8.9 µM | 6.3 µM | tde | tde | Active | 
